Measured values published in ChEMBL document CHEMBL1671663, “In vivo characterization of the peptide deformylase inhibitor LBM415 in murine infection models” (Antimicrob Agents Chemother, 2009).
≈ marks a conversion by molar mass, not a printed value.

Assays:
Assay type in all cases: functional
Streptococcus pneumoniae [1] = test: Antimicrobial activity against Streptococcus pneumoniae ATCC 6303 infected in po dosed BALB/c mouse pneumonia model assessed as complete eradication of bacteria administered twice daily 3 days starting 16 hrs post infection; settings: Streptococcus pneumoniae, ATCC 6303, po
How it was run: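 Anesthetized (ketamine/xylazine) female BALB/c mice (19 to 22 g) inoculated intranasally with 50 µl log-phase culture (1.4 × 10^5 CFU/mouse). Oral treatment, six mice per group, at 16, 27, 40, 51, 64 and 75 h postinfection; vehicle controls. Lungs harvested one day after last dose, homogenized, plated; log10 CFU/lung. Deaths assigned 9 log10 CFU/lung; Kruskal-Wallis with Dunn's test versus control.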

Staphylococcus aureus [2] = test: Antimicrobial activity against methicillin-susceptible Staphylococcus aureus ATCC 49951 by broth microdilution method
How it was run: (§1)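 MICs determined by broth microdilution following CLSI guidelines. Inocula came from overnight Mueller-Hinton broth (ATCC 49951, NB01021) or overnight Trypticase soy agar culture (ATCC 6301). ATCC 6303 and ATCC 700677 came from a 5-h log culture in Todd-Hewitt broth–30% horse serum.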

Staphylococcus aureus [3] = test: Antimicrobial activity against methicillin-susceptible Staphylococcus aureus ATCC 13709 by broth microdilution method
How it was run: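 MIC by broth microdilution following CLSI guidelines.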

Staphylococcus aureus [4] = test: Antimicrobial activity against methicillin-resistant Staphylococcus aureus NB01021 by broth microdilution method; how it was run: as §1
Streptococcus pneumoniae [5] = test: Antimicrobial activity against Streptococcus pneumoniae ATCC 6301 by broth microdilution method; how it was run: as §1
Streptococcus pneumoniae [6] = test: Antimicrobial activity against Streptococcus pneumoniae ATCC 6303 by broth microdilution method; how it was run: as §1
Streptococcus pneumoniae [7] = test: Antimicrobial activity against multiple drug-resistant Streptococcus pneumoniae ATCC 700677 by broth microdilution method; how it was run: as §1
Staphylococcus aureus [8] = test: Antimicrobial activity against methicillin-resistant Staphylococcus aureus NB01021 infected in sc dosed BALB/c mouse administered 0, 4, 23 hrs post infection
How it was run: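 Female BALB/c mice (19–23 g) infected intraperitoneally with MRSA NB01021 in 5% hog gastric mucin, 2.1 × 10^7 to 2.8 × 10^7 CFU/mouse (0.3 ml), 10–100× minimal lethal dose. Three dose levels, groups of 5–6; vehicle controls. Treatment 0, 4 and 23 h post-infection. Observed 8 days; ED50 with 95% CI by probit analysis of day-8 survival.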

Streptococcus pneumoniae [9] = test: Antimicrobial activity against multiple drug resistant Streptococcus pneumoniae ATCC 700677 infected in po dosed BALB/c mouse administered twice daily for 3 days; settings: ATCC 700677, po, 72 h
How it was run: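 Female BALB/c mice (19–23 g) infected intraperitoneally with ATCC 700677 from a 5-h Todd-Hewitt–30% horse serum log culture, suspended in 5% hog mucin, 1.5 × 10^7 to 2 × 10^7 CFU/mouse. Groups of 5–6, typically three dose levels; vehicle controls. Dosed 1, 5, 17, 27, 42, 51 h post-infection. ED50 from day-8 survival by probit analysis, with 95% CI.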

Staphylococcus aureus [10] = test: Antimicrobial activity against methicillin susceptible Staphylococcus aureus ATCC 49951 infected in sc dosed NMRI mouse treated 1 and 5 hrs post infection; settings: ATCC 49951, sc
How it was run: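 Intraperitoneal infection (0.3 ml/mouse, 10 to 100 times minimal lethal dose) with inoculum in 0.86% NaCl; ATCC 49951 grown overnight in Mueller-Hinton broth (1.7 × 10^7 to 2.2 × 10^7 CFU/mouse), ATCC 13709 in tryptic soy broth (7.3 × 10^7 to 2 × 10^8 CFU/mouse). Groups of 5 to 6 mice, typically three doses, treated 1 and 5 h postinfection; vehicle controls. ED50 by probit analysis of day-8 survival.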

Staphylococcus aureus [11] = test: Antimicrobial activity against methicillin susceptible Staphylococcus aureus ATCC 13709 infected in sc dosed NMRI mouse treated 1 and 5 hrs post infection; settings: ATCC 13709, sc
How it was run: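 Systemic infection: ATCC 13709 grown overnight in tryptic soy broth and suspended in 0.86% NaCl. Given intraperitoneally at 7.3 × 10^7 to 2 × 10^8 CFU/mouse, 10–100× the minimal lethal dose, 0.3 ml/mouse. Groups of 5–6 mice, typically three dose levels; controls got vehicle. Dosed 1 and 5 h post-infection. Survival followed 8 days; ED50 (protection of 50%) with 95% CI by probit analysis of day-8 survival.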

| SMILES | ED50 (Streptococcus pneumoniae [1]) [mg/kg] | MIC (Staphylococcus aureus [2]) [mg/L] | MIC (Staphylococcus aureus [3]) [mg/L] | MIC (Staphylococcus aureus [4]) [mg/L] | MIC (Streptococcus pneumoniae [5]) [mg/L] | MIC (Streptococcus pneumoniae [6]) [mg/L] | MIC (Streptococcus pneumoniae [7]) [mg/L] | ED50 (Staphylococcus aureus [8]) [mg/kg] | ED50 (Streptococcus pneumoniae [9]) [mg/kg] | ED50 (Staphylococcus aureus [10]) [mg/kg] | ED50 (Staphylococcus aureus [11]) [mg/kg] |
| --- | --- | --- | --- | --- | --- | --- | --- | --- | --- | --- | --- |
| COc1c(N2C[C@@H]3CCCN[C@@H]3C2)c(F)cc2c(=O)c(C(=O)O)cn(C3CC3)c12 [MOXIFLOXACIN] | 14.3 | 0.06 (≈ 0.149 µM) | ≤ 0.03 | 1 (≈ 2.49 µM) | 0.5 (≈ 1.25 µM) | 0.5 (≈ 1.25 µM) | ≤ 0.06 | – | – | – | – |
| CC1(C)S[C@@H]2[C@H](NC(=O)Cc3ccccc3)C(=O)N2[C@H]1C(=O)O [PENICILLIN G] | – | ≤ 0.125 | ≤ 0.125 | 64 (≈ 191 µM) | 0.03 (≈ 0.0897 µM) | 0.06 (≈ 0.179 µM) | 32 (≈ 95.7 µM) | > 135 | – | – | – |
| CC1(C)S[C@@H]2[C@H](NC(=O)COc3ccccc3)C(=O)N2[C@H]1C(=O)O [PENICILLIN V] | – | – | – | – | – | – | – | – | > 60 | – | – |
| CC[C@H]1OC(=O)[C@H](C)C(=O)[C@H](C)[C@@H](O[C@@H]2O[C@H](C)C[C@H](N(C)C)[C@H]2O)[C@](C)(OC)C[C@@H](C)C(=O)[C@H](C)[C@H]2N(CCCCn3cnc(-c4cccnc4)c3)C(=O)O[C@]12C [TELITHROMYCIN] | – | 0.25 (≈ 0.308 µM) | ≤ 0.125 | > 64 | ≤ 0.125 | ≤ 0.125 | ≤ 0.25 | – | 13.2 | – | – |
| CN[C@H](CC(C)C)C(=O)N[C@H]1C(=O)N[C@@H](CC(N)=O)C(=O)N[C@H]2C(=O)N[C@H]3C(=O)N[C@H](C(=O)N[C@H](C(=O)O)c4cc(O)cc(O)c4-c4cc3ccc4O)[C@H](O)c3ccc(c(Cl)c3)Oc3cc2cc(c3O[C@@H]2O[C@H](CO)[C@@H](O)[C@H](O)[C@H]2O[C@H]2C[C@](C)(N)[C@H](O)[C@H](C)O2)Oc2ccc(cc2Cl)[C@H]1O [VANCOMYCIN] | – | – | – | – | 0.5 (≈ 0.345 µM) | 0.5 (≈ 0.345 µM) | ≤ 0.125 | 2.5 | – | 1.5 | 2.8 |
